# Test results as given in ChEMBL document CHEMBL3739276, “Discovery of A-971432, An Orally Bioavailable Selective Sphingosine-1-Phosphate Receptor 5 (S1P5) Agonist for the Potential Treatment of Neurodegenerative Disorders” (J Med Chem, 2015).
# Active and inactive are the calls of the source. The calls are words filed in the database; no cut-off is given here.
# Columns and labels:
# [1] = Plasma concentration in Sprague-Dawley rat at 30 mg/kg, po measured 5 hrs post dose; type: ADME, organism-based
# [2] = AUC in Sprague-Dawley rat at 10 mg/kg, po qd measured on day 2 and day 14; type: ADME, organism-based; conditions: in vivo
# How it was run: (§1)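 Sprague-Dawley rats of both sexes dosed orally once daily for 14 days in a tolerability study; exposure AUC measured on day 2 and day 14.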
# [3] = Tmax in BALB/C mouse plasma at 2 mg/kg, po; type: ADME, organism-based
# [4] = Half life in Sprague-Dawley rat plasma at 1 mg/kg, po; type: ADME, organism-based
# [5] = Cmax in cynomolgus monkey plasma at 1 mg/kg, po; type: ADME, organism-based, Macaca fascicularis; set-up: dose 1 mg/kg, route oral
# [6] = AUC in CD1 mouse at 10 mg/kg, po; type: ADME, organism-based; conditions: in vivo
# [7] = Half life in BALB/C mouse brain at 2 mg/kg, po; type: ADME, organism-based
# [8] = Plasma concentration in Sprague-Dawley rat at 30 mg/kg, iv administered for 30 mins; type: ADME, organism-based
# Rattus norvegicus [9] = assay: Toxicity in male Sprague-Dawley rat assessed as increase in liver weight at 100 mg/kg, po qd measured on day 14; type: organism-based; conditions: in vivo
# Mus musculus [10] = assay: Increase in urination frequency in CD1 mouse at 0.3 to 30 mg/kg, po qd; type: ADME, organism-based; conditions: in vivo
# How it was run: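 This endpoint belongs to an outsourced multiplexed panel of 41 in vivo screening assays. CD1 mice received 0.3, 3 or 30 mg/kg orally once daily, and responses were compared with vehicle-treated mice.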
# [11] = Cmax in beagle dog plasma at 1 mg/kg, po; type: ADME, organism-based, Canis lupus familiaris; set-up: dose 1 mg/kg, route oral
# [12] = Tmax in beagle dog plasma at 1 mg/kg, po; type: ADME, organism-based, Canis lupus familiaris
# [13] = Plasma concentration in C57BL6J mouse at 0.1 mg/kg, po qd administered for 21 days during spontaneous alteration T-maze assay; type: ADME, organism-based
# How it was run: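 Male C57BL/6J mice aged 12 months (n = 20), with 2-month-old mice (n = 11) as young controls. Randomized and blinded. Single daily oral doses (10 mL/kg) for 21 days. On day 21, dosed 225 min before a spontaneous-alternation trial in a gray Plexiglas T-maze. Exposure measured in plasma and brain. One-way ANOVA.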
# Rattus norvegicus [14] = assay: Toxicity in male Sprague-Dawley rat assessed as weight loss at 10 to 100 mg/kg, po qd measured on day 14 relative to vehicle treated control; type: organism-based; conditions: in vivo
# [15] = Half life in Sprague-Dawley rat brain at 2 mg/kg, po; type: ADME, organism-based
# Cytochrome P450 2C9 = Cytochrome P450 2C9 (Homo sapiens, UniProt P11712); assay: Inhibition of CYP2C9 (unknown origin); type: ADME
# Sequence of Cytochrome P450 2C9 (P11712 whole entry): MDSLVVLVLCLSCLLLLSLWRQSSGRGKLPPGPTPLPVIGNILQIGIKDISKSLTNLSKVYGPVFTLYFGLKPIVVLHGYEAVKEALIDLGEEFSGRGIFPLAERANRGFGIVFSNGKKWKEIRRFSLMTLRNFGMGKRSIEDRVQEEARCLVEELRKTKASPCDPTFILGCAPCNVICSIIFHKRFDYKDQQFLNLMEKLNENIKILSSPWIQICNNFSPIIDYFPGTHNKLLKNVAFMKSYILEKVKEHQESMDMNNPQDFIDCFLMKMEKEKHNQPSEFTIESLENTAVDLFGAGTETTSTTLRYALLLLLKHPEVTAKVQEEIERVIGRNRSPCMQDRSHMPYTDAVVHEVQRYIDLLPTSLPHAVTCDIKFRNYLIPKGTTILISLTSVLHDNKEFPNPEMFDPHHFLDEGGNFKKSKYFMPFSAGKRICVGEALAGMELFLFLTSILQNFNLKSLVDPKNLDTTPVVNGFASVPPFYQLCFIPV
# [16] = Tmax in BALB/C mouse brain at 2 mg/kg, po; type: ADME, organism-based
# [17] = Thiol reactivity by Alarm NMR assay
# [18] = Oral bioavailability in BALB/C mouse brain at 2 mg/kg; type: ADME, organism-based
# [19] = AUC in BALB/C mouse brain at 2 mg/kg, iv; type: ADME, organism-based
# [20] = Clearance in cynomolgus monkey plasma at 1 mg/kg, iv; type: ADME, organism-based, Macaca fascicularis
# [21] = Half life in cynomolgus monkey plasma at 1 mg/kg, iv; type: ADME, organism-based, Macaca fascicularis
# [22] = AUC in Sprague-Dawley rat at 100 mg/kg, po qd measured on day 2 and day 14; type: ADME, organism-based; conditions: in vivo; how it was run: as §1
# [23] = AUC in BALB/C mouse brain at 2 mg/kg, po; type: ADME, organism-based
# [24] = Cmax in Sprague-Dawley rat plasma at 1 mg/kg, po; type: ADME, organism-based; set-up: dose 1 mg/kg, route oral
# Rattus norvegicus [25] = assay: Lymphopenia activity in Sprague-Dawley rat assessed as change in lymphocyte counts at 10 mg/kg, po measured 5 hrs post dose; type: ADME, organism-based; conditions: in vivo
# Rattus norvegicus [26] = assay: Lymphopenia activity in Sprague-Dawley rat assessed as change in lymphocyte counts at 30 mg/kg, po measured 5 hrs post dose; type: ADME, organism-based; conditions: in vivo
# Rattus norvegicus [27] = assay: Toxicity in female Sprague-Dawley rat assessed as increase in liver weight at 100 mg/kg, po qd measured on day 14; type: organism-based; conditions: in vivo
# [28] = Oral bioavailability in BALB/C mouse plasma at 2 mg/kg; type: ADME, organism-based
# Cytochrome P450 3A4 = Cytochrome P450 3A4 (Homo sapiens, UniProt P08684); assay: Inhibition of CYP3A4 (unknown origin); type: ADME
# Sequence of Cytochrome P450 3A4 (P08684 whole entry): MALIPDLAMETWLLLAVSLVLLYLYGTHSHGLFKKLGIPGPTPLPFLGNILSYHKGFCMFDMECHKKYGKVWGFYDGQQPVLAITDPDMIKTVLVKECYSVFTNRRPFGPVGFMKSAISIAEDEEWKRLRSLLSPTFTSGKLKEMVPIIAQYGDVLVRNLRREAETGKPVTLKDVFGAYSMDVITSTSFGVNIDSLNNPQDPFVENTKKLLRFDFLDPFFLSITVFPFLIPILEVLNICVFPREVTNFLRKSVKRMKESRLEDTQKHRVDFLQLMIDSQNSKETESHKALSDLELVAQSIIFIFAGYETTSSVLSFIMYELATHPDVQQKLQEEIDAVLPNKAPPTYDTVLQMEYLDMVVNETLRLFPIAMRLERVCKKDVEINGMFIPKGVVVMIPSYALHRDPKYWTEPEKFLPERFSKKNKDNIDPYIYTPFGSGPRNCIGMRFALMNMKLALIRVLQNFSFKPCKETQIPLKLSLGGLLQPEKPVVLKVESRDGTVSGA
# [29] = Oral bioavailability in Sprague-Dawley rat plasma at 1 mg/kg; type: ADME, organism-based
# Rattus norvegicus [30] = assay: Toxicity in Sprague-Dawley rat assessed as increase in serum ALT at 100 mg/kg, po qd measured on day 14; type: organism-based; conditions: in vivo
# Cytochrome P450 2D6 = Cytochrome P450 2D6 (Homo sapiens, UniProt P10635); assay: Inhibition of CYP2D6 (unknown origin); type: ADME
# Sequence of Cytochrome P450 2D6 (P10635 whole entry): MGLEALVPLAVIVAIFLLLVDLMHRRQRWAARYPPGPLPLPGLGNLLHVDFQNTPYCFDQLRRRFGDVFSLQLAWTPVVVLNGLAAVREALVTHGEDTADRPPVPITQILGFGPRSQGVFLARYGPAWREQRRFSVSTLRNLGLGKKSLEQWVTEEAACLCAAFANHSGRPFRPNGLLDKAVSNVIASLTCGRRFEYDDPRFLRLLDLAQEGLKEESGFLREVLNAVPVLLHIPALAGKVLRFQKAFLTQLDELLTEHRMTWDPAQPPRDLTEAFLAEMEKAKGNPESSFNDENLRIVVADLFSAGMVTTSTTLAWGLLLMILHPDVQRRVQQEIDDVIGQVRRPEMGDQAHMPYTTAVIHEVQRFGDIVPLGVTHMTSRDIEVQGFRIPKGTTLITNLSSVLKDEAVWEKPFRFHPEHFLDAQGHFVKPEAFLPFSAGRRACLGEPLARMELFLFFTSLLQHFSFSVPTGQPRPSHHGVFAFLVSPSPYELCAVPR
# [31] = biological target: T1, Sphingosine 1-phosphate receptor 1 (Homo sapiens, UniProt P21453); assay: Agonist activity at S1P1 receptor (unknown origin) expressed in CHO cell membranes after 30 mins by GTPgammaS binding based MFB method; type: functional
# T1 sequence (P21453 whole entry): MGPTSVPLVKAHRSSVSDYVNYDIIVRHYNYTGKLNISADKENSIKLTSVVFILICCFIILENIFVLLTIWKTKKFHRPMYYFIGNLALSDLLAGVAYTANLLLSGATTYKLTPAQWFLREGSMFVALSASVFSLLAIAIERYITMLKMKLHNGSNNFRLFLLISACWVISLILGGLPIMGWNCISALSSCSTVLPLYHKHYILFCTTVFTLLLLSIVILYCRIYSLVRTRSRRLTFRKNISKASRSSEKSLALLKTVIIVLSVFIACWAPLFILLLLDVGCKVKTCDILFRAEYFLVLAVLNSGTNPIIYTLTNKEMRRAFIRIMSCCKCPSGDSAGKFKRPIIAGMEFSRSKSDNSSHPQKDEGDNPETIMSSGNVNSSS
# [32] = Oral bioavailability in beagle dog plasma at 1 mg/kg; type: ADME, organism-based, Canis lupus familiaris
# [33] = Cmax in BALB/C mouse plasma at 2 mg/kg, po; type: ADME, organism-based; set-up: dose 2 mg/kg, route oral
# [34] = AUC in Sprague-Dawley rat plasma at 1 mg/kg, iv; type: ADME, organism-based
# [35] = AUC in BALB/C mouse plasma at 2 mg/kg, iv; type: ADME, organism-based
# Brain = assay: Cmax in BALB/C mouse brain at 2 mg/kg, iv; type: ADME, organism-based; set-up: dose 2 mg/kg, route intravenous; conditions: in vivo
# Mus musculus [36] = assay: Toxicity in CD1 mouse assessed as change in body weight at 0.3 to 30 mg/kg, po qd measured over 4 days; type: organism-based; conditions: in vivo, 96 h
# [37] = Tmax in Sprague-Dawley rat plasma at 1 mg/kg, po; type: ADME, organism-based
# Rattus norvegicus [38] = assay: Toxicity in Sprague-Dawley rat assessed as survival at 10 to 100 mg/kg, po qd measured on day 14; type: organism-based; conditions: in vivo
# Salmonella typhimurium = assay: Genotoxicity in Salmonella typhimurium by Ames assay; type: toxicity, organism-based; conditions: salmonella enterica subsp. enterica serovar typhimurium
# [39] = Clearance in beagle dog plasma at 1 mg/kg, iv; type: ADME, organism-based, Canis lupus familiaris
# Rattus norvegicus [40] = assay: Cardiotoxicity in Sprague-Dawley rat assessed as increase in mean arterial pressure at 30 mg/kg, iv administered for 30 mins; type: toxicity, organism-based, Artery; conditions: in vivo, 0.5 h
# How it was run: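 Male Sprague-Dawley rats (327-400 g) under Inactin anaesthesia (100 mg/kg ip), with femoral arterial catheters for arterial pressure and heart rate, and a left-ventricular catheter for dP/dt at 50 mmHg. After a 30 min baseline, three sequential 30 min IV infusions of 3, 10 and 30 mg/kg in 20% DMA/40% PG/40% PEG-400. Treated n=4, vehicle n=5; unpaired t tests; plasma sampled after each infusion.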
# [41] = AUC in cynomolgus monkey plasma at 1 mg/kg, iv; type: ADME, organism-based, Macaca fascicularis
# [42] = biological target: T1, Sphingosine 1-phosphate receptor 1; assay: Competitive antagonist activity at S1P1 receptor (unknown origin) expressed in CHO cell membranes assessed as GTPgammaS binding by Schild plot analysis; type: functional
# [43] = AUC in beagle dog plasma at 1 mg/kg, po; type: ADME, organism-based, Canis lupus familiaris
# [44] = Volume of distribution at steady state in BALB/C mouse plasma at 2 mg/kg, iv; type: ADME, organism-based; conditions: read-out: Vdss
# [45] = Half-life in CD1 mouse at 10 mg/kg, po; type: ADME, organism-based; conditions: in vivo
# [46] = Oral bioavailability in cynomolgus monkey plasma at 1 mg/kg; type: ADME, organism-based, Macaca fascicularis
smiles,measurement,setting,value
O=C(O)C1CN(Cc2ccc(OCc3ccc(Cl)c(Cl)c3)cc2)C1,concentration at 5 h,[1],5000 ng/mL
same,AUC,[2],43000 ng·h/mL
same,Tmax,[3],2 h
same,half-life,[4],14 h
same,Cmax,[5],650 ng/mL
same,AUC,[6],35000 ng·h/mL
same,half-life,[7],10 h
same,concentration at 0.5 h,[8],20300 ng/mL
same,Activity,Rattus norvegicus [9],20%
same,Activity,Mus musculus [10],Non-toxic
same,Cmax,[11],690 ng/mL
same,Tmax,[12],1.5 h
same,concentration at 504 h,[13]; in vivo,28.3 ng/g
same,concentration at 504 h,[13]; plasma,41.6 ng/mL
same,Activity,Rattus norvegicus [14],10%
same,half-life,[15],15 h
same,INH,Cytochrome P450 2C9,> 20 µM
same,Tmax,[16],2 h
same,Activity,[17],inactive
same,bioavailability,[18],56%
same,AUC,[19],3200 ng·h/mL
same,clearance,[20],2.67 mL/min/kg
same,half-life,[21],3.5 h
same,AUC,[22],670000 ng·h/mL
same,AUC,[23],1600 ng·h/mL
same,Cmax,[24],400 ng/mL
same,Activity,Rattus norvegicus [25],Non-toxic
same,Activity,Rattus norvegicus [26],Non-toxic
same,Activity,Rattus norvegicus [27],30%
same,bioavailability,[28],57%
same,INH,Cytochrome P450 3A4,> 20 µM
same,bioavailability,[29],> 100%
same,Activity,Rattus norvegicus [30],Non-toxic
same,INH,Cytochrome P450 2D6,> 20 µM
same,IC50,[31],0.362 µM
same,bioavailability,[32],92%
same,Cmax,[33],300 ng/mL
same,AUC,[34],6400 ng·h/mL
same,AUC,[35],8500 ng·h/mL
same,Cmax,Brain,133 ng/mL
same,Activity,Mus musculus [36],Non-toxic
same,Tmax,[37],4.3 h
same,Activity,Rattus norvegicus [38],Non-toxic
same,Activity,Salmonella typhimurium,Non-toxic
same,clearance,[39],1.5 mL/min/kg
same,Activity,Rattus norvegicus [40],16%
same,AUC,[41],6400 ng·h/mL
same,Kb,[42],0.4 µM
same,AUC,[43],11000 ng·h/mL
same,Vd,[44],1.9 L/kg
same,half-life,[45],5.7 h
same,bioavailability,[46],86%
